Experimental data taken from the M2OR odorant receptor database.
Numbering of substitutions follows the chain as printed.

Experiments:
Conditions in all cases: stereoisomer not certain
OR5AR1 (Homo sapiens) = molecular target: T1, OR5AR1 (Homo sapiens) (UniProt Q8NGP9)
T1 sequence (whole entry): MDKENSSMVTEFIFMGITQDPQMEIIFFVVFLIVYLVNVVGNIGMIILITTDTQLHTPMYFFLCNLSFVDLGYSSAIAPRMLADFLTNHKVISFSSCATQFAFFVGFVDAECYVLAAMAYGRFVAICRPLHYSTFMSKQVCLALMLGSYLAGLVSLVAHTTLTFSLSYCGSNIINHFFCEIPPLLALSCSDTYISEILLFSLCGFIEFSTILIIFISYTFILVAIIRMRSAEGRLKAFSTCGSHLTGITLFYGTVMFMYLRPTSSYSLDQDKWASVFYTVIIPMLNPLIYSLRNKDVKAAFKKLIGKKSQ
In short: (§1)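 Transient luciferase assays in mammalian cell lines were common, though methods varied by source. The values come from published papers and their supplementary material, with extra details from the original authors when needed. Responsive refers to a measured signal the original authors judged statistically different from baseline, and non-responsive (inactive) to the remainder.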

OR5AS1 (Homo sapiens) = molecular target: T2, OR5AS1 (Homo sapiens) (UniProt Q8N127)
T2 sequence (whole entry): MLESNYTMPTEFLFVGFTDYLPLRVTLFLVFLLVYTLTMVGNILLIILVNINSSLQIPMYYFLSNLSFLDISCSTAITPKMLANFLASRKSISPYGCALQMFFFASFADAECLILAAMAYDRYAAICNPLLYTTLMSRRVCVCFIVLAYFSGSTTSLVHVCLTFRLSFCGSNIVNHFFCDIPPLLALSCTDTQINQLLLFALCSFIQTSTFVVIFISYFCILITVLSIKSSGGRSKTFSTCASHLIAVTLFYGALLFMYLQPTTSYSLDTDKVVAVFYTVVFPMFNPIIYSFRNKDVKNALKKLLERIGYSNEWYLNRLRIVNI
In short: as §1

OR5AU1 (Homo sapiens) = molecular target: T3, OR5AU1 (Homo sapiens) (UniProt Q8NGC0)
T3 sequence (whole entry): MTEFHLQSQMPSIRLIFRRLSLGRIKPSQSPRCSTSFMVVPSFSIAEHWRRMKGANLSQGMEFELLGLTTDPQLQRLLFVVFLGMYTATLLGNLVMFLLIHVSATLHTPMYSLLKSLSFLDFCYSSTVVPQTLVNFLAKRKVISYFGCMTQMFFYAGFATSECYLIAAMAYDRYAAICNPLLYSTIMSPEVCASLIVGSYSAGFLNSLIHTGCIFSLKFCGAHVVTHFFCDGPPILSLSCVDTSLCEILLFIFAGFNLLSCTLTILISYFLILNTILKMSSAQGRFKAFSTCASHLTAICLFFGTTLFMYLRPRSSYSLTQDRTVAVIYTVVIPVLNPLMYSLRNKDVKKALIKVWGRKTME
In short: as §1

OR5B12 (Homo sapiens) = molecular target: T4, OR5B12 (Homo sapiens) (UniProt Q96R08)
T4 sequence (whole entry): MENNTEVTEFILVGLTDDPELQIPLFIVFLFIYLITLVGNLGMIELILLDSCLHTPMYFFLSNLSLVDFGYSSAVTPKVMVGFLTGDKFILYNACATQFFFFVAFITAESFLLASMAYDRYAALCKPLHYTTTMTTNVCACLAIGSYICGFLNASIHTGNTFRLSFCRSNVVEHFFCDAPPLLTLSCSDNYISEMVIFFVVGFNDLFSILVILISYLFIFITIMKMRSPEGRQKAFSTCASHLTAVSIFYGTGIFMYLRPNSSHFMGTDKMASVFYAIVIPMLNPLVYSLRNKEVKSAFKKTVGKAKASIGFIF
In short: as §1

OR5B17 (Homo sapiens) = molecular target: T5, OR5B17 (Homo sapiens) (UniProt Q8NGF7)
T5 sequence (whole entry): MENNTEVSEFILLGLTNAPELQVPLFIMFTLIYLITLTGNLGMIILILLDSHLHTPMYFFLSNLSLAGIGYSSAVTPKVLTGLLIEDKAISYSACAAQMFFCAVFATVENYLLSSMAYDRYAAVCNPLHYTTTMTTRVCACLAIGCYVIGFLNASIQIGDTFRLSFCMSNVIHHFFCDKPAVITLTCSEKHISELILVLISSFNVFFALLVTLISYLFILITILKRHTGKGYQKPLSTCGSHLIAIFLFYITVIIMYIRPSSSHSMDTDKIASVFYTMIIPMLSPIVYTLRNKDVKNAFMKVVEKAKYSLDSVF
In short: as §1

OR5B2 (Homo sapiens) = molecular target: T6, OR5B2 (Homo sapiens) (UniProt Q96R09)
T6 sequence (whole entry): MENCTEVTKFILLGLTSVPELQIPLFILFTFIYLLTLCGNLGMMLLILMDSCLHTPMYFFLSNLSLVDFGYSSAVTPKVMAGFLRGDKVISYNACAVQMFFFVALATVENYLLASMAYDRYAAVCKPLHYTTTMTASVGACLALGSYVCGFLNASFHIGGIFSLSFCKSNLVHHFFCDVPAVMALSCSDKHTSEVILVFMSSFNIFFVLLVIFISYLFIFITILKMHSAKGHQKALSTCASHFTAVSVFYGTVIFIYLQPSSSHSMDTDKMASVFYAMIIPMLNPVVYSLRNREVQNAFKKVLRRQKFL
In short: as §1

OR5B21 (Homo sapiens) = molecular target: T7, OR5B21 (Homo sapiens) (UniProt A6NL26)
T7 sequence (whole entry): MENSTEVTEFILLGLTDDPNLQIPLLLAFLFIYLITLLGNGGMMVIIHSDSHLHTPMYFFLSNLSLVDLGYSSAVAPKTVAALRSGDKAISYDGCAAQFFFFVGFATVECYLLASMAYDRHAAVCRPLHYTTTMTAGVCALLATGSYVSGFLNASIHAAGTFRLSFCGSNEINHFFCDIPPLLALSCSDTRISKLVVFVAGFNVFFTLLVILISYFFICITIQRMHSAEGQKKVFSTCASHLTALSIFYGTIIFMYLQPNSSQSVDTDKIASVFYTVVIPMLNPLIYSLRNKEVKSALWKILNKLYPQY
In short: as §1

OR5B3 (Homo sapiens) = molecular target: T8, OR5B3 (Homo sapiens) (UniProt Q8NH48)
T8 sequence (whole entry): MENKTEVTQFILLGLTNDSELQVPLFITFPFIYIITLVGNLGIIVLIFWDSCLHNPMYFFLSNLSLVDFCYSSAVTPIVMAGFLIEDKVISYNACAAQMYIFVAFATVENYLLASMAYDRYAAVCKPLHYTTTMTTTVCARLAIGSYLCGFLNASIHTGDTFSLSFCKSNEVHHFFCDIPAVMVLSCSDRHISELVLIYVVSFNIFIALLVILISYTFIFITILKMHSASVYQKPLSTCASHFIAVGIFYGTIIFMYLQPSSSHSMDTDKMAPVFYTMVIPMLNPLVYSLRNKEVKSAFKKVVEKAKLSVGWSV
In short: as §1

OR5B2 E6D = test system: T9, OR5B2 E6D
T9 sequence (whole entry): T6 sequence (whole entry) with E6D
In short: as §1

OR5B3 I198V G247A = test system: T10, OR5B3 I198V G247A
T10 sequence (whole entry): T8 sequence (whole entry) with I198V, G247A
In short: as §1

Measured: odorant receptor agonist call;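 further: active if original authors judged signal statistically different from baseline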

CCCCCC(S)C(C)CO (stereo unspecified)
not listed: OR5B2 E6D | OR5B3 I198V G247A
inactive: all other assays above

CCCCCCC=CCCC=O
inactive: all assays above

Cc1cnc(C)c(C)n1
inactive: all assays above

CCC(=O)C=CC1C(C)=CCCC1(C)C (stereo unspecified)
inactive: OR5B17 (Homo sapiens)

C=CC(C)(CCC=C(C)C)OC(C)=O (stereo unspecified)
inactive: OR5B17 (Homo sapiens)

CCC(S)C(C)CO (stereo unspecified)
not listed: OR5B2 E6D | OR5B3 I198V G247A
inactive: all other assays above

CCC1OC(=O)C(O)=C1C (stereo unspecified)
inactive: all assays above

CC(CO)CS (stereo unspecified)
not listed: OR5B2 E6D | OR5B3 I198V G247A
inactive: all other assays above

C=CCOC(=O)COCCC(C)C
inactive: OR5B17 (Homo sapiens)

CC1=C(O)C(=O)C(C)O1 (stereo unspecified)
inactive: all assays above

CC1=C(O)C(=O)OC1C (stereo unspecified)
inactive: all assays above

CCCC(S)CCOC(C)=O (stereo unspecified)
inactive: all assays above

CCC1OC(C)=C(O)C1=O (stereo unspecified)
inactive: all assays above

CCCCCC(=O)C(C)C(C)=O (stereo unspecified)
not listed: OR5B2 E6D | OR5B3 I198V G247A
inactive: all other assays above

CC1=NC(C)C(C)S1 (stereo unspecified)
inactive: all assays above

CC1CCCCCCCCCCCCC(=O)C1 (stereo unspecified)
not listed: OR5B2 E6D | OR5B3 I198V G247A
inactive: all other assays above

CCCCC1CCC(=O)O1 (stereo unspecified)
inactive: OR5B17 (Homo sapiens)

CC(C)CCCC(C)(C)O
inactive: OR5B17 (Homo sapiens)

CCCCC(S)C(C)CO (stereo unspecified)
not listed: OR5B2 E6D | OR5B3 I198V G247A
inactive: all other assays above

CC(=O)c1c(C)c([N+](=O)[O-])c(C(C)(C)C)c([N+](=O)[O-])c1C
not listed: OR5B2 E6D | OR5B3 I198V G247A
inactive: all other assays above
